Values belong to the compound of their own block, whether it stands above or below them.
Legend:
[1] = Volume of distribution at steady state in Sprague-Dawley rat at 5 mg/kg; format: ADME, organism-based; design: dose 5 mg/kg; conditions: in vivo, read-out: Vdss
[2] = Clearance in Sprague-Dawley rat at 5 mg/kg; format: ADME, organism-based; design: dose 5 mg/kg; conditions: in vivo
[3] = Oral bioavailability in Beagle dog at 2.5 mg/kg; format: ADME, organism-based, Canis lupus familiaris; conditions: in vivo
[4] = Half life in Beagle dog at 2.5 mg/kg, iv; format: ADME, organism-based, Canis lupus familiaris; design: dose 2.5 mg/kg, route intravenous; conditions: in vivo
[5] = AUC in Beagle dog at 2.5 mg/kg, po; format: ADME, organism-based, Canis lupus familiaris; design: dose 2.5 mg/kg, route oral; conditions: plasma
[6] = Cmax in Beagle dog at 2.5 mg/kg, po; format: ADME, organism-based, Canis lupus familiaris; design: dose 2.5 mg/kg, route oral; conditions: in vivo
[7] = Volume of distribution at steady state in Beagle dog at 2.5 mg/kg; format: ADME, organism-based, Canis lupus familiaris; design: dose 2.5 mg/kg; conditions: in vivo, read-out: Vdss
[8] = Clearance in Beagle dog at 2.5 mg/kg; format: ADME, organism-based, Canis lupus familiaris; design: dose 2.5 mg/kg; conditions: in vivo
[9] = Oral bioavailability in cynomolgus monkey at 2.5 mg/kg; format: ADME, organism-based, Macaca fascicularis; conditions: in vivo
[10] = Half life in cynomolgus monkey at 2.5 mg/kg, iv; format: ADME, organism-based, Macaca fascicularis; design: dose 2.5 mg/kg, route intravenous; conditions: in vivo
[11] = AUC in cynomolgus monkey at 2.5 mg/kg, po; format: ADME, organism-based, Macaca fascicularis; design: dose 2.5 mg/kg, route oral; conditions: plasma
[12] = Cmax in cynomolgus monkey at 2.5 mg/kg, po; format: ADME, organism-based, Macaca fascicularis; design: dose 2.5 mg/kg, route oral; conditions: in vivo
[13] = Volume of distribution at steady state in cynomolgus monkey at 2.5 mg/kg; format: ADME, organism-based, Macaca fascicularis; design: dose 2.5 mg/kg; conditions: in vivo, read-out: Vdss
[14] = Clearance in cynomolgus monkey at 2.5 mg/kg; format: ADME, organism-based, Macaca fascicularis; design: dose 2.5 mg/kg; conditions: in vivo
[15] = Oral bioavailability in CD1 mouse at 10 mg/kg; format: ADME, organism-based; conditions: in vivo
In short: (§1)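 Mouse PK: oral dose 10 mg/kg in 2.5% EtOH, 1 drop Tween-80, 25% PEG400 in PBS; iv dose 3 mg/kg in 2.5% EtOH, 5% DMSO, 1 drop Tween-80, 25% PEG400 in PBS. Oral bioavailability, iv half-life, oral AUC and Cmax derived from plasma profiles.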

[16] = Half life in CD1 mouse at 3 mg/kg, iv; format: ADME, organism-based; design: dose 3 mg/kg, route intravenous; conditions: in vivo; in short: as §1
[17] = AUC in CD1 mouse at 10 mg/kg, po; format: ADME, organism-based; design: dose 10 mg/kg, route oral; conditions: plasma; in short: as §1
[18] = Cmax in CD1 mouse at 10 mg/kg, po; format: ADME, organism-based; design: dose 10 mg/kg, route oral; conditions: in vivo; in short: as §1
[19] = Volume of distribution at steady state in CD1 mouse at 10 mg/kg; format: ADME, organism-based; design: dose 10 mg/kg; conditions: in vivo, read-out: Vdss
[20] = Clearance in CD1 mouse at 10 mg/kg; format: ADME, organism-based; design: dose 10 mg/kg; conditions: in vivo
In short: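 Mouse pharmacokinetics. Oral dose of 10 mg/kg in 2.5% EtOH, 1 drop Tween-80 and 25% PEG400 in PBS. Intravenous dose of 3 mg/kg in 2.5% EtOH, 5% DMSO, 1 drop Tween-80 and 25% PEG400 in PBS.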

[21] = Oral bioavailability in Sprague-Dawley rat at 5 mg/kg; format: ADME, organism-based; conditions: in vivo
[22] = Half life in Sprague-Dawley rat at 5 mg/kg, iv; format: ADME, organism-based; design: dose 5 mg/kg, route intravenous; conditions: in vivo
[23] = AUC in Sprague-Dawley rat at 5 mg/kg, po; format: ADME, organism-based; design: dose 5 mg/kg, route oral; conditions: plasma
[24] = Cmax in Sprague-Dawley rat at 5 mg/kg, po; format: ADME, organism-based; design: dose 5 mg/kg, route oral; conditions: in vivo
MX1 = experiment: animal or person; conditions: Mus musculus, MX1, ip, 816 h, read-out: TGI

Vd [1]: 7.5 L/kg | clearance [2]: 2 L/h/kg | bioavailability [3]: 48% | half-life [4]: 2.2 h | AUC [5]: 1.4 µg·h/mL | Cmax [6]: 0.5 µg/mL | Vd [7]: 2.9 L/kg | clearance [8]: 0.9 L/h/kg | bioavailability [9]: 39% | half-life [10]: 1.5 h | AUC [11]: 0.7 µg·h/mL | Cmax [12]: 0.2 µg/mL | Vd [13]: 3 L/kg | clearance [14]: 1.4 L/h/kg | bioavailability [15]: 66% | half-life [16]: 1.2 h | AUC [17]: 1.1 µg·h/mL | Cmax [18]: 0.8 µg/mL | Vd [19]: 10.3 L/kg | clearance [20]: 6.2 L/h/kg | bioavailability [21]: 72% | half-life [22]: 2.4 h | AUC [23]: 1.9 µg·h/mL | Cmax [24]: 0.6 µg/mL
Compound: C[C@@]1(c2nc3c(C(N)=O)cccc3[nH]2)CCCN1

Compound: O=P1(N(CCCl)CCCl)NCCCO1 (stereo not given) [CYCLOPHOSPHAMIDE ANHYDROUS]
inhibition in vivo at 12.5 mg/kg/day (MX1): 73%

Source: ChEMBL document CHEMBL1139389, “Discovery of the Poly(ADP-ribose) polymerase (PARP) inhibitor 2-[(R)-2-methylpyrrolidin-2-yl]-1H-benzimidazole-4-carboxamide (ABT-888) for the treatment of cancer” (J Med Chem, 2009)
